Measurements reported in ChEMBL document CHEMBL5154939, “Improved Binding Affinity and Pharmacokinetics Enable Sustained Degradation of BCL6 In Vivo” (J Med Chem, 2022).
Values after ≈ are worked out from the molar mass of the structure shown. Active and inactive are the calls of the source. No cut-off for these calls is given here.

Key:
[1] = molecular target: T1, B-cell lymphoma 6 protein (Homo sapiens, UniProt P41182); test: Degradation of BCL6 in human OCI-Ly1 cells incubated for 2 hrs by MSD assay; type: cell-based
Method in brief: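 Lysates were read by MSD sandwich immunoassay (goat capture, rabbit detection anti-BCL6, electrochemiluminescence). Signal was normalised to DMSO (high) and a reference degrader control at 2 μM (low). DC50 came from a four-parameter logistic fit, with Dmax reported.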

[2] = Toxicity in SCID mouse xenografted with human HT cells assessed as body weight loss at 50 mg/kg, po bid measured upto 22 days; type: organism-based; settings: in vivo, 528 h, time < 22 day
Method in brief: (§1)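 HT cells grown in RPMI-1640 with 10% FBS, kept at 0.5-2 × 10^6 cells/mL. For implantation, 10^7 cells per 200 µL in serum-free RPMI plus an equal volume of Matrigel were injected subcutaneously at a single site in female SCID mice. At day 20, tumours of 0.4-0.6 cm³ were chosen, n=10 per group. Oral dosing at 50 mg/kg or vehicle was given every 12 h for 22 days (DMSO/Kolliphor HS15/PEG400/aqueous HPMC, 0.2 mL per 20 g).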

OCI-Ly1 = test: Downregulation of BCL6 levels in human OCI-Ly1 cells xenografted in SCID mouse at 50 mg/kg, po measured for 12 to 24 hrs by capillary electrophoresis method; type: functional, organism-based; settings: time lower […], time upper 24.0 hrs
Method in brief: (§2)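 Female SCID mice with subcutaneous OCI-Ly1 xenografts (1.5×10^7 cells in serum-free IMDM/Matrigel; tumours 0.4-0.6 cm³ at day 20) received one oral dose of 50 mg/kg or vehicle (DMSO/Kolliphor HS15/PEG400/HPMC). Groups of n=3 were sampled at 12, 16 and 24 h. Tumour lysates were analysed by Wes capillary electrophoresis, with BCL6 normalised to GAPDH.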

[3] = Toxicity in SCID mouse xenografted with human OCI-Ly1 cells assessed as noticeable adverse effects at 50 mg/kg, po measured for 12 to 24 hrs; type: organism-based; settings: in vivo, time 12-24 hrs; method in brief: as §2
[4] = Cmax in BALB/c mouse at 1 mg/kg, iv or 5 mg/kg, po measured after 6 hrs post-dose by ESI-LCMS/MS based UPLC analysis; type: ADME, organism-based; set-up: time 6 hrs, dose 5 mg/kg, route po; settings: in vivo
[5] = Clearance in BALB/c mouse at 1 mg/kg, iv or 5 mg/kg, po measured after 6 hrs post-dose by ESI-LCMS/MS based UPLC analysis relative to hepatic blood flow; type: ADME, organism-based; settings: in vivo
[6] = Toxicity in BALB/c mouse at 1 mg/kg, iv or 5 mg/kg, po measured upto 24 hrs post-dose; type: organism-based; settings: in vivo
HT [7] = test: Downregulation of BCL6 levels in human HT cells xenografted in SCID mouse at 50 mg/kg, po bid measured for 4 to 12 hrs post-dose by capillary electrophoresis method; type: functional, organism-based; settings: time lower 4.0 hrs, time upper […]
Method in brief: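 Female SCID mice bearing subcutaneous HT xenografts (10^7 cells with Matrigel) were dosed orally at 50 mg/kg BID, every 12 h, for 22 days; vehicle was DMSO/Kolliphor HS15/PEG400/1.25% HPMC. Tumours were taken 4 and 12 h after the final dose, snap-frozen and bead-homogenised in Tris/Triton lysis buffer. Lysates at 0.0875 mg/ml were run on Wes capillary electrophoresis, with BCL6 normalised to GAPDH.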

HT [8] = test: Antitumor activity against human HT cells xenografted in SCID mouse assessed as reduction in tumor growth at 50 mg/kg, po bid measured upto 22 days; type: functional, organism-based; settings: time <= 22.0 day; method in brief: as §1
[9] = molecular target: T1, B-cell lymphoma 6 protein
[10] = Passive membrane permeability of compound in phosphate buffered saline at pH 7.4 at 10 uM incubated for 16 hrs by PAMPA assay based TQ-S LC-MS/MS analysis; type: ADME; settings: read-out: permeability
Method in brief: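 PAMPA with a 2% phosphatidylcholine-in-dodecane membrane. Compound at 10 µM in PBS pH 7.4 containing 1% BSA was incubated 16 h at 30 °C. Supernatants were diluted and quantified by LC-MS/MS.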

[11] = Kinetic aqueous solubility of the compound in 1% DMSO/PBS at pH 7.4 incubated for 2 hrs by UV-vis detection based HPLC analysis; type: physicochemical; settings: PBS with 1% DMSO, read-out: Kinetic_solubility
Method in brief: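 A 10 mM DMSO stock was diluted into PBS pH 7.4 to 100 µM final with 1% DMSO, shaken 2 h at 20 °C and centrifuged. The supernatant was mixed with DMSO and measured by HPLC-UV on a 5 min water:methanol gradient with 0.1% formic acid at 30 °C, against an external standard from the same stock.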

SMILES	EC50 [1] [nM]	further results
Cn1c(=O)c2c(c3cc(Nc4nc(N5CCC[C@H](O)C5)ncc4Cl)ccc31)N[C@@H](C1CC1)C(F)(F)CO2	> 2000	–
Cn1c(=O)c2c(c3cc(Nc4nc(N5CCC(F)(F)[C@H](CO)C5)ncc4Cl)ccc31)N[C@@H](C1CC1)C(F)(F)CO2	> 2000	–
C[C@H]1C[C@H](O)CN(c2ncc(Cl)c(Nc3ccc4c(c3)c3c(c(=O)n4C)OCC(F)(F)[C@H](C4CC4)N3)n2)C1	> 2000	–
C[C@@H]1C[C@@H](O)CN(c2ncc(Cl)c(Nc3ccc4c(c3)c3c(c(=O)n4C)OCC(F)(F)[C@H](C4CC4)N3)n2)C1	> 2000	–
Cn1c(=O)c2c(c3cc(Nc4nc(N5CCC(F)(F)[C@H](O)C5)ncc4Cl)ccc31)N[C@@H](C1CC1)C(F)(F)CO2	> 2000	–
C[C@H]1C[C@@H](N(C)C)CN(c2ncc(Cl)c(Nc3ccc4c(c3)c3c(c(=O)n4C)OCC(F)(F)[C@H](C4CC4)N3)n2)C1	9.8	–
Cn1c(=O)n(CCC(C)(C)O)c2cc(Nc3nc(N4CCC(F)(F)C(O)C4)ncc3Cl)ccc21 (racemic)	276	–
C[C@H]1C[C@@H](O)CN(c2ncc(Cl)c(Nc3ccc4c(c3)c3c(c(=O)n4C)OCC(F)(F)[C@H](C4CC4)N3)n2)C1	0.7	Activity [2]: Non-Toxic; Activity (OCI-Ly1): Active; Activity [3]: Non-Toxic; Cmax [4]: 3950 nM; CLH [5]: 6%; Activity [6]: Non-Toxic; Activity (HT [7]): Active; Activity (HT [8]): Active; EC50 [9]: 1 nM
C[C@@H]1C[C@H](N(C)C)CN(c2ncc(Cl)c(Nc3ccc4c(c3)c3c(c(=O)n4C)OCC(F)(F)[C@H](C4CC4)N3)n2)C1	> 2000	–
C[C@@H]1CN(c2ncc(Cl)c(Nc3ccc4c(c3)n(CCC(C)(C)O)c(=O)n4C)n2)C[C@H](C)C1(F)F	–	Papp at 16 h, 10 µM [10]: 33 ×10⁻⁶ cm/s; Cmax [4]: 1580 nM; CLH [5]: 22%
Cn1c(=O)c2c(c3cc(Nc4nc(N5CCC(F)(F)[C@@H](O)C5)ncc4Cl)ccc31)N[C@@H](C1CC1)C(F)(F)CO2	7.1	–
Cn1c(=O)c2c(c3cc(Nc4nc(N5CCC(F)(F)[C@@H](CO)C5)ncc4Cl)ccc31)N[C@@H](C1CC1)C(F)(F)CO2	2.7	solubility kinetic at 2 h [11]: 13 µM (≈ 7.58 µg/mL); Papp at 16 h, 10 µM [10]: 21 ×10⁻⁶ cm/s
CC(=O)N[C@@H]1C[C@H](C)CN(c2ncc(Cl)c(Nc3ccc4c(c3)c3c(c(=O)n4C)OCC(F)(F)[C@H](C4CC4)N3)n2)C1	2.2	–
C[C@@H]1C[C@H](O)CN(c2ncc(Cl)c(Nc3ccc4c(c3)c3c(c(=O)n4C)OCC(F)(F)[C@H](C4CC4)N3)n2)C1	> 2000	Papp at 16 h, 10 µM [10]: 16 ×10⁻⁶ cm/s; EC50 [9]: > 2000 nM
CC(=O)N[C@H]1C[C@@H](C)CN(c2ncc(Cl)c(Nc3ccc4c(c3)c3c(c(=O)n4C)OCC(F)(F)[C@H](C4CC4)N3)n2)C1	> 2000	–
Cn1c(=O)c2c(c3cc(Nc4nc(N5CCC[C@@H](O)C5)ncc4Cl)ccc31)N[C@@H](C1CC1)C(F)(F)CO2	> 2000	–
C[C@H]1C[C@@H](O)CN(c2ncc(Cl)c(Nc3ccc4c(c3)n(CCC(C)(C)O)c(=O)n4C)n2)C1 (relative stereo)	35	–
C[C@H]1CCCN(c2ncc(Cl)c(Nc3ccc4c(c3)c3c(c(=O)n4C)OCC(F)(F)[C@H](C4CC4)N3)n2)C1	6.3	–
C[C@@H]1CCCN(c2ncc(Cl)c(Nc3ccc4c(c3)c3c(c(=O)n4C)OCC(F)(F)[C@H](C4CC4)N3)n2)C1	32.6	–
